Shown are actives, neighbours in structure and some others; about 5% of the full set was active somewhere.
Mdm2-MdmX inh = human Mdm2/MdmX binding inhibition | inhibition, % at 8 µM | SaOS-2 split-luciferase Mdm2/MdmX complementation, luminescence | 330,000 compounds, 3% hits | O15151+Q00987 | AID 485346;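 active = inhibition of at least 50% at 8 µM in the primary screen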
Target sequence (O15151 whole entry, looked up): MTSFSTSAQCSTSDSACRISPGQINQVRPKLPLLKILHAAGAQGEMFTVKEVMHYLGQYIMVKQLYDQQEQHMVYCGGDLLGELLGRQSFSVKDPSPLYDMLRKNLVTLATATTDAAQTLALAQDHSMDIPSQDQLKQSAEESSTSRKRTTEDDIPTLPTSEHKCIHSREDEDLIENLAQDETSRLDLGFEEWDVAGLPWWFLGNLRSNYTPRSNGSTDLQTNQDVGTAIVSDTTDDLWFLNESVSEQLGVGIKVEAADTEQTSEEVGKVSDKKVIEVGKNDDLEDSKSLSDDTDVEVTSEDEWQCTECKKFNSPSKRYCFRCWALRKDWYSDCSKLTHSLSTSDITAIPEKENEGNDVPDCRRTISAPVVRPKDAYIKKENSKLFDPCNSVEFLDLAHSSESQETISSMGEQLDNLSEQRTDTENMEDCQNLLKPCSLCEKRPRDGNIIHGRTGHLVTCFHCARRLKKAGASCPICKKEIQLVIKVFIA
Target sequence (Q00987 whole entry, looked up): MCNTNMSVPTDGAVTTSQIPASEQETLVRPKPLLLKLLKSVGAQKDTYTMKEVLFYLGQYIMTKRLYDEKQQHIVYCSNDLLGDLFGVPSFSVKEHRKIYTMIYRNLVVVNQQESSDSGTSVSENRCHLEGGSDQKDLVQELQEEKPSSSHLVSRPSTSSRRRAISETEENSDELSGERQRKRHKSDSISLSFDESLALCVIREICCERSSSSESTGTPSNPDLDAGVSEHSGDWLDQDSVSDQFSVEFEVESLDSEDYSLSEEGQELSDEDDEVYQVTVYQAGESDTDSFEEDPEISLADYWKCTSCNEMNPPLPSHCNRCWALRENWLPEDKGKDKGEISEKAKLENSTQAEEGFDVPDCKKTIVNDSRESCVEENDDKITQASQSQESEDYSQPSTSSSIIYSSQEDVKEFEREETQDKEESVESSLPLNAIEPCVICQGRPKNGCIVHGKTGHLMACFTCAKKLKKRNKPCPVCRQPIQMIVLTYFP
Beta cell apopt = blocks beta cell apoptosis | INS-1E cytokine-induced death, ATP luminescence, 48 h; percent of positive-control rescue, neutral wells zero | protection from apoptosis, % (no concentration beside the values) | 300,000 compounds, 0.8% hits | AID 435005;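 active = Every replicate reaches about 75%, or at least half do and their mean reaches it too, limit read from the data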;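 note: higher means more ATP so stronger rescue from cytokine killing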
T cruzi repl = blocks replication of Trypanosoma cruzi; T. cruzi beta-gal in NIH3T3, luminescence, 90 h; 300,000 compounds, 1.4% hits; inhibition, % (test concentration not listed);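 active = mean inhibition across valid replicates above about 55%, limit read from the data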;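 note: signal also drops with host cell toxicity which is not excluded here; higher percent means less beta-gal luminescence so fewer parasites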
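Assay system: NIH/3T3 fibroblasts plus reporter T. cruzi. Amount: NIH/3T3 cells, 5,000 per well. Buffer or medium: DMEM, 2% fetal bovine serum. Doses: compound pinned at 50 nL/well, DMSO. Schedule: ≥90 h infection period, 3 h prior cell attachment. Signal: luminescent β-galactosidase signal after 60 min lysis. Read-out: parasite load inhibition, %.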
UPR CHOP act = activators of apoptotic arm of unfolded protein response (CHOP) | CHO-CHOP luciferase reporter, UPR activation, luminescence; percent of tunicamycin response over DMSO baseline | activation, % at 10 µM | 330,000 compounds, 0.34% hits;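 active = at 10 µM dose, activation of 40% or more, normalized to positive control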
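Evaluation: % reporter activation, DMSO baseline versus tunicamycin full activation; System: CHO-CHOP luciferase reporter cell line; Input: 500 cells/well; Incubation: 6 h compound treatment, 37 °C; Measured by: Steady-Glo luciferase luminescence; Dosing: one dose, 10 µM in 0.5% DMSO; Buffer or medium: F12 medium, 10% FBS; Benchmarks: positive tunicamycin 10 µg/mL, negative DMSO alone.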
CSC inhib = cancer stem cell inhibition; AID 2717; inhibition, % at 7.5 µM; cancer stem cell-like cells viability, luminescence; 300,000 compounds, 1.1% hits; in the data active = inhibition above about 75%; tested in HMLE shEcad cells
XBP1 UPR activ = adaptive UPR (XBP1) activation. CHO-XBP1 luciferase reporter, IRE1-XBP1 UPR activation, luminescence; percent of tunicamycin response, DMSO as zero. AID 463104. 330,000 compounds, 0.33% hits. activation, % at 20 µM;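 active = versus positive control, 20 µM dose yields 30% or more activation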
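Material – CHO cell line with stable XBP1 luciferase reporter · Buffer or medium – F12 plus 10% FBS · Compound – single point, 20 µM final compound, 1% DMSO · Schedule – 16-18 h cell attachment at 37 °C, then 6 h compound exposure · Signal – Steady-Glo luminescence read · Benchmarks – high control tunicamycin 10 µg/mL final, low control DMSO vehicle only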
Large screens that a line does not name were inactive.

O=C(c1cccc(S(=O)(=O)N2CCc3ccccc3C2)c1)N1CCN(c2ccc(O)cc2)CC1	CSC inhib 156
Cc1nc2c(C#N)cnn2c2c1CCN2CC1CCCO1 (centres undefined)	none
CCCCCC(=O)N/N=C/c1ccc([N+](=O)[O-])o1	T cruzi repl 76.0
C=CCn1c(SCN2C(=O)c3ccccc3C2=O)nc2ccc(Cl)cc2c1=O	Beta cell apopt 98
Cc1oc(-c2ccccc2Cl)nc1CS(=O)(=O)CC(=O)NC1CCCC1	none
COc1cc(NC(=O)C23CC4CC(C2)CC(n2cnc([N+](=O)[O-])n2)(C4)C3)cc(OC)c1	none
CCOC(=O)c1cnc2ccc(OCC)cc2c1N1CCN(c2ccccc2)CC1	Beta cell apopt 104.8
CC(C)c1ccc(-n2c(-c3ccccc3)c[n+]3c2CCc2ccccc2-3)cc1	T cruzi repl 67.4 (no result: Mdm2-MdmX inh, Beta cell apopt, UPR CHOP act, CSC inhib, XBP1 UPR activ)
COc1cc(C(=O)Nc2nnc(CC(C)C)s2)c([N+](=O)[O-])cc1OC	none
O=C(c1cccs1)N1CCN(c2cccc(Cl)c2)CC1	none
Cc1cc2nc(N3C(=O)CNC3=S)sc2cc1C	none
O=c1c2ccccc2oc2ccc(-c3ccc4cc[nH]c4c3)cc12	CSC inhib 89 (no result: T cruzi repl)
COc1cc(OC)c(OC)cc1/C=C1\CC(C)C/C(=C\c2cc(OC)c(OC)cc2OC)C1=O (centres undefined)	T cruzi repl 59 (no result: Mdm2-MdmX inh, UPR CHOP act, XBP1 UPR activ)
Cn1nccc1C(=O)Oc1cccc(/C=N/NC(=O)c2ccccc2O)c1	none
O=C(NCCCN1CCOCC1)c1ccc(N2CCOCC2)c([N+](=O)[O-])c1	none
Cc1nc(N/N=C/c2ccc(Br)cc2)cc(N2CCOCC2)n1	none
CCc1nnc(NC(=O)CSc2nc3cc(OC)ccc3cc2C)s1	none
CCCc1nc(NC2CCCCC2)c(C#N)c2c1COC(C)(C)C2	CSC inhib 105.8
O=C(Nc1ccc(Cl)cc1)Nc1nnc(-c2ccncc2)s1	Beta cell apopt 99, CSC inhib 91 (no result: Mdm2-MdmX inh, UPR CHOP act, XBP1 UPR activ)
N#CCCN1CCN(CCC#N)CC1	none (no result: Beta cell apopt, CSC inhib)
COc1ccc(S[C@@H](CCN2CC[C@H](NC(=O)OCc3ccccc3)CCC2=O)c2ccccc2)cc1	CSC inhib 82 (no result: T cruzi repl)
CCCc1ccc(C(=O)NNc2cccc(C)c2)cc1	CSC inhib 77 (no result: T cruzi repl)
c1cc2cc(-c3c(-c4ccc5c(c4)OCO5)noc3-c3ccsc3)ccc2[nH]1	CSC inhib 121
COc1ccc(CN2CCN(C(=O)C3CCC(CNS(=O)(=O)c4ccc(C)cc4)CC3)CC2)c(OC)c1OC (centres undefined)	T cruzi repl 57 (no result: CSC inhib)
O=C(/C=C/c1ccc2c(c1)OCO2)N1CCN(c2n[nH]c(=O)[nH]c2=O)CC1	none
N#Cc1c(C(F)(F)F)cc(-c2ccco2)nc1SCc1ccncc1	T cruzi repl 62
COc1ccc(CN2CCCC(C(=O)c3ccc(Cl)cc3)C2)cc1Cn1cccn1 (centres undefined)	T cruzi repl 64
COCCNC(=O)CCc1nnc(Cc2ccc(-c3ccccc3)cc2)o1	none
C=C(C)CNC(=S)N/N=C1\CCCCc2ccccc21	none
CCCc1cc(=O)n2nc(N3CCC(C(=O)N4CCN(c5cccc(OC)c5)CC4)CC3)sc2n1	none
O=C(NCc1ccc(Cl)cc1)c1cccnc1	none
CCOc1cc(/C=N/NC(=O)c2cc(-c3cccc(OC)c3)nc3ccccc23)ccc1O	Beta cell apopt 99
COc1ccc(C)cc1NC(=O)CN1CCN(S(=O)(=O)c2ccc(Cl)cc2)CC1	none
Oc1ccc(Br)cc1-c1nc2cnccn2c1NC1CCCCC1	none
CN(c1ccccc1)P(=O)(N(C)c1ccccc1)N(C)c1ccccc1	T cruzi repl 66
Cc1ccc2nc(-c3cccc(-c4cccc(Cl)c4)c3)c(NCc3ccccc3)n2c1	Beta cell apopt 94, CSC inhib inconclusive
Cc1ccc(Sc2ccc(CN3CCCC3)cc2[N+](=O)[O-])cc1	T cruzi repl 88.4
CCCCN(C)S(=O)(=O)c1ccc(C(=O)N(CCN(C)C)c2nc3ccc(C)cc3s2)cc1	T cruzi repl 64.8
CCc1ccc(OCC(=O)NC(=S)Nc2ccc(C(=O)O)cc2)cc1	none
Cc1ccc2c(c1)Oc1ccccc1C=C2C(=O)O	none
C/C(=N\NC(=O)c1cccc(Cl)c1)C1C(=O)c2ccccc2C1=O	CSC inhib 92.6
COc1ccc(NC(=O)c2ccc(COc3ccccc3Br)o2)cc1OC	CSC inhib 96
CCCc1nnc(NC(=O)c2nc(S(=O)(=O)Cc3ccc(C)cc3)ncc2Cl)s1	CSC inhib 108
C(#Cc1ccccc1)C[N+]1(CC#Cc2ccccc2)CCCCC1	T cruzi repl 65.8 (no result: Beta cell apopt)
Cc1ccc(C(=O)NC2CCCc3c2cnn3-c2ccc(F)cc2F)cn1 (centres undefined)	Beta cell apopt 100.4
O=C(c1ccccc1Br)N1CCc2c([nH]c3ccccc23)C1	none
Cc1ncc2c(n1)-c1cc(F)ccc1SC2	T cruzi repl inconclusive
Cc1c(CNC(=O)c2c([N+](=O)[O-])cnn2C)cnn1C	none
Cc1cccc(N2CCN(c3nc4ccc(Cl)cc4n4cnnc34)CC2)c1C	none
COc1ccc(/C=C/c2c(-c3ccc(OC)cc3)oc3ccccc23)cc1	none
COc1cnc(-c2ccccn2)nc1Sc1ccccc1	T cruzi repl 65
CCOC(=O)C(=O)Nc1ccc(F)cc1	none
C=CCn1c(CNc2ccccc2)nnc1SCC(=O)N/N=C/c1ccc(O)cc1O	CSC inhib 86
CN(C)CCNC(=O)c1ccc(Sc2ccc(Br)cc2)c([N+](=O)[O-])c1	T cruzi repl 77.1
O=C(O)c1ccc(N2C(=O)/C(=C/C=C/c3ccccc3)SC2=S)cc1	none
O=S(=O)(c1ccccc1)N(CC(O)Cn1c2ccccc2c2ccccc21)c1ccccc1 (centres undefined)	CSC inhib 95 (no result: Beta cell apopt)
Cc1ccc(OCc2ccc(C(=O)NCc3cccnc3)cc2)cc1C	none
CCOc1ccc(CN2CCCC(N3CCN(c4ccc(OC)cc4)CC3)C2)cc1 (centres undefined)	T cruzi repl 58.6
CCOC(=O)c1ccc(NC(=O)c2nc(S(=O)(=O)Cc3ccccc3)ncc2Cl)cc1	Beta cell apopt 78, CSC inhib 103

Screens deposited in PubChem by several laboratories.
